Screens as filed in PubChem.
Tn6 DDE FP: inhibitors of Tn6 peptide binding to human fibrin DD(E); AID 720509; Fibrin DD(E) TRITC-Tn6 fluorescence polarization displacement; inhibition, % at 8.3 µM; 370,000 tested, 0.21% active; P02675;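 active = inhibition above a per-campaign cutoff: mean of compounds within control limits plus 3 SD, cut at about 15% in these data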
Target sequence (P02675 whole entry, looked up): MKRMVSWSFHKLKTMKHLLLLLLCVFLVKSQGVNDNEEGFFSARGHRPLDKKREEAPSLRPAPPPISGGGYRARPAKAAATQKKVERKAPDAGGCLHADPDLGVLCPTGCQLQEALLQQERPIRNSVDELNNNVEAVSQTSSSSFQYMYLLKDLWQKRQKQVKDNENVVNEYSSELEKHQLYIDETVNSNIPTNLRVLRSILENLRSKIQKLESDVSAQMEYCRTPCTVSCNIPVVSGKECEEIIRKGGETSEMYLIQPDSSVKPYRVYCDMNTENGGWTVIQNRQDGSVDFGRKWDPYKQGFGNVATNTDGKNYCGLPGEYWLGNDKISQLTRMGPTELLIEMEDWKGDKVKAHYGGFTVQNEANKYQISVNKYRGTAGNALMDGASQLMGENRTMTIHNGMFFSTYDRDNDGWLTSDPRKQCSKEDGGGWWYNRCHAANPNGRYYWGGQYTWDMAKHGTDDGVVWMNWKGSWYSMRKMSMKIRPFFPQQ
CRFBP-R2 block: CRF-BP/CRF-R2 complex antagonism; HEK293 CRF-R2/CRF-BP, CRF-induced calcium fluorescence; inhibition, % at 11.8 µM; 350,000 tested, 0.59% active; AID 588475;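 active = inhibition of the ligand-induced calcium signal above about 50% at the single tested concentration, limit read from the data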
Tn7 DDE FP: inhibitors of Tn7 peptide binding to human fibrin DD(E); FP displacement of FITC-Tn7 peptide from fibrin DD(E); 0% = median of compound wells per plate; inhibition, % at 8.3 µM; 370,000 tested, 0.13% active;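 active = inhibition above the mean of compounds falling within the control limits plus 3 SD of them, cut at about 14% in these data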
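Measure: % inhibition scaled between sample-field median and high-control FP; Test system: human fibrin DD(E); Quantity: 2 µM final DD(E) protein; Doses: one dose, 8.3 µM nominal; Schedule: compound with protein 10 min, then 3 h after probe, room temperature; Detection: fluorescence polarization; Medium: Tris buffer with calcium and detergent, pH 7.8.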
CRFR2-BP ag: CRF-BP/CRF-R2 complex agonism | HEK293 CRF-R2/CRF-BP, calcium dye fluorescence (FLIPR); percent of saturating CRF peptide response | activation, % at 13.2 µM | 350,000 tested, 0.46% active | AID 588473;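 active = activation of at least 50%, plus an integration ratio under a set limit after plate pattern correction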
Tn7 DDE conf: confirmation of inhibitors of Tn7 binding to human fibrin DD(E) | shares compounds with Tn7 DDE FP | FP displacement of TRITC-Tn7 peptide from DD(E); 0% set at plate's compound-well median | inhibition, % at 8.3 µM | 460 tested, 5% active | AID 720628;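 active = inhibition above the campaign cutoff, the mean of compounds within control limits plus 3 SD, cut at about 14% in these data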;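 note: displacers lower polarization since freed probe rises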
Tn7 DDE ctr: DD(E)-Tn7 binding inhibition, counter-screen; shares compounds with Tn7 DDE FP; fibrin DD(E), TRITC-Tn7 probe displacement, fluorescence polarization; 460 tested, 3% active; inhibition, % at 8.3 µM;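 active = inhibition above the cutoff, the mean of compounds lying between the control bounds plus 3 SD of those compounds, cut at about 17% in these data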
Numbers stand for hits; . = inactive; / = no result shown. Sampled rows, rich in hits. Any-hit rate of the full collection: about 1.2%.

SMILES	Tn6 DDE FP	CRFBP-R2 block	Tn7 DDE FP	CRFR2-BP ag	Tn7 DDE conf	Tn7 DDE ctr
COC(=O)[C@]12C[C@H](CC(=O)NCCc3ccccc3OC)C(=O)N(CCC3=CCCCC3)C1=C[C@H](C(C)C)O[C@@H]2C1CC1	.	/	.	/	/	/
COC(=O)C1CN(Cc2ccccc2)CCS(=O)(=O)N1Cc1cn(Cc2ccccc2)nn1 (stereo not drawn)	.	/	.	/	/	/
NS(=O)(=O)c1ccc(N/N=C/c2cn(-c3ccccc3)nc2-c2cccs2)cc1	.	.	14.5	.	.	.
O=C(Nc1ccc(F)cc1F)Nc1sccc1-c1nc2ccccc2s1	.	.	15	.	.	.
CC(NC(=O)COC(=O)[C@@H]1CCCN1S(=O)(=O)c1ccccc1F)C12CC3CC(CC(C3)C1)C2 (stereo partly drawn)	.	.	14	.	.	.
Cc1nn(C)c(C)c1CCC(=O)O	.	.	14.3	.	.	.
Cc1cc2nc3c(=O)[nH]c(=O)[nH]c3nc2c([N+](=O)[O-])c1N	.	.	31	60	.	.
CSc1ccc(C2NC(=O)CCC2[N+](=O)[O-])cc1 (stereo not drawn)	.	.	.	.	/	/
COc1ccc(-n2nnnc2CNC(=O)C2CC(=O)N(c3ccc(F)cc3)C2)cc1 (stereo not drawn)	.	.	14	.	.	.
CN(C)/C=C1\SC(=S)N(c2ccc(F)cc2)C1=O	.	.	.	.	/	/
CN(C)CCN(C(=O)CN1C(=O)c2ccccc2C1=O)c1nc2cc3c(cc2s1)OCO3	.	.	.	.	/	/
COc1ccccc1-c1csc(C(NC(C)=O)c2ccc(F)c(F)c2)n1 (stereo not drawn)	.	/	.	/	/	/
CCOC(=O)N1CCN(Cc2nc(-c3ccc(C)cc3)no2)CC1	.	.	16	.	16	.
C[C@@H]1CN([C@H](C)CO)S(=O)(=O)c2ccc(Br)cc2O[C@H]1CN(C)C(=O)Nc1cccc(F)c1	.	.	.	.	/	/
COc1ccccc1-c1sc2ccccc2c1C#Cc1ccc(N(C)C)cc1	.	.	14	.	.	.
CNC[C@@H]1OCc2ccccc2-c2ccccc2C(=O)N([C@H](C)CO)C[C@@H]1C	.	.	.	.	/	/
NC1=NC[C@H](Cc2ccc(O)cc2)N1CCc1cc(C(F)(F)F)cc(C(F)(F)F)c1	.	.	.	.	/	/
Cc1[nH]c2ccccc2c1CCN(Cc1cccs1)C(=O)Nc1cccc2c1OCO2	.	/	.	/	/	/
CC(=O)Nc1ccc(N2C(=O)c3cccc4c(O)ccc(c34)C2=O)cc1	.	.	20	201	.	.
COc1ccc(-c2csc(-c3ccc(C(=O)O)cc3)n2)cc1	.	.	.	.	/	/
COc1ccc(OC)c(NC(=O)c2ccc(-c3cccs3)cc2)c1	.	.	15	.	.	.
O=C(Nc1cccc(OC(F)(F)F)c1)c1ccc(-c2cccnc2)c2ccoc12	.	/	14	/	.	.
CC(=O)Nc1ccc(NC(=O)c2c([N+](=O)[O-])cnn2C)cc1	.	.	15	.	.	.
CCOC(=O)[C@H]1[C@H]2COc3ccc(C)cc3[C@@H]2N2C(=O)CN(C)C(=O)[C@@]12C	.	.	.	.	/	/
CN(C)S(=O)(=O)N1CCC(Oc2ccc(C(=O)NCc3cnn(C)c3)cc2)CC1	.	.	14	.	.	.
SMILES	Tn6 DDE FP	CRFBP-R2 block	Tn7 DDE FP	CRFR2-BP ag	Tn7 DDE conf	Tn7 DDE ctr
CSc1ccc(C2C(C(=O)c3ccco3)=C(O)C(=O)N2c2nnc(SC)s2)cc1 (stereo not drawn)	.	.	26	.	.	.
Cc1c(-n2cc(C(=O)O)c(=O)c3cc(F)c(N4CCCC(O)C4)c(F)c32)c(=O)n(-c2ccccc2)n1C (stereo not drawn)	.	.	.	.	/	/
COCCN(C(=O)COC(=O)CCOc1cc(C)ccc1C)c1c(N)n(Cc2ccccc2)c(=O)[nH]c1=O	.	.	.	.	/	/
CCC(C)(C)NC(=O)C(c1ccccn1)N(C(=O)c1csnn1)C1CCCCC1 (stereo not drawn)	.	.	14	.	.	.
CC(C)(C)C(=O)OC12CCCN(C1)/C(=C/c1cccc(Cl)c1)C2 (stereo not drawn)	.	/	.	/	/	/
C=CCN(Cc1ccc2c(c1)OCO2)C(C#CCCCC)C(C)C (stereo not drawn)	.	/	.	/	/	/
NNC(=O)CP(=O)(c1ccccc1)c1ccccc1	.	.	.	.	/	/
COc1ccccc1C(=O)NCC(=O)OCC(=O)Nc1ccc2[nH]c(=O)[nH]c2c1	.	.	15	.	.	.
O=Nc1c(O)n(Cc2ccc(Cl)cc2)c2ccccc12	.	.	.	.	/	/
CCOC(=O)c1c(-c2ccccc2)oc2ccc(O)c(CN3CCCC3)c12	.	.	15	.	.	.
Cc1ccc(-c2c(C#N)c(N)n(-c3ccc(Cl)cc3)c(=O)c2C#N)cc1	.	/	14	/	.	.
Cc1cc(C(F)F)n2ncc(C(=O)NCc3ccccc3C(F)(F)F)c2n1	.	.	14	.	.	.
CC1CN(S(=O)(=O)c2ccc(CN3C(=O)c4cccnc4C3=O)s2)c2ccccc2O1 (stereo not drawn)	.	.	.	.	/	/
Cc1ccc(NC(=O)N(O)C2CCCCC2C#N)cc1 (stereo not drawn)	.	.	.	.	/	/
O=C1c2cccc3c(O)ccc(c23)C(=O)N1c1ccc(Cl)cc1	.	.	40	.	.	.
CCOc1ccc(NC(=O)CN(C)C(=O)c2cccc(S(=O)(=O)N3CCN(C)CC3)c2)cc1OCC	.	.	.	.	/	/
Cn1c(NC(=O)c2ccccc2)nc(Cc2ccccc2)c1-c1ccccc1	.	/	.	/	/	/
C#CCN1CC(COc2ccccc2)Oc2cccc(Oc3ccc(OC)cc3)c2S1(=O)=O (stereo not drawn)	.	/	14	/	.	.
CCc1ccc(NC(=O)CSc2nc(CSc3ccc(C)cc3)cc(=O)[nH]2)cc1	.	.	.	.	/	/
CCc1nc(-c2cc3ccc(C)cc3[nH]c2=O)no1	.	.	.	.	/	/
COc1ccc(-c2cn3c(C)c(C(=O)Nc4cccc(NC(C)=O)c4)sc3n2)cc1	.	.	14	.	.	.
CCc1ccc(C(=O)N2CCN(c3ccc(F)cc3)CC2)s1	.	.	16	.	.	.
Cc1ccc(OCCN2CCC2(C)C(=O)Nc2ccc3c(c2)OCCO3)cc1 (stereo not drawn)	.	/	.	/	/	/
CC(C)c1ccccc1NC(=O)CSc1n[nH]c(=O)n1C1CC1	.	.	14	.	.	.
Cc1cccc(NC(=O)c2c([N+](=O)[O-])cnn2C)c1	.	.	.	.	/	/
CCOC(=O)C1=CCN(S(=O)(=O)c2cccc(Cl)c2)C1c1cccc(Cl)c1 (stereo not drawn)	.	/	16	/	.	.
CCOC(=O)N1CCN(Cc2nc(-c3cccc(Cl)c3)no2)CC1	.	.	.	.	/	/
